Reference: ChEMBL document CHEMBL4028818, “Tricyclic 4,4-dimethyl-3,4-dihydrochromeno[3,4-d]imidazole derivatives as microsomal prostaglandin E2 synthase-1 (mPGES-1) inhibitors: SAR and in vivo efficacy in hyperalgesia pain model” (Bioorg Med Chem Lett, 2017)

Tests used:
Prostaglandin E synthase = molecular target: T1, Prostaglandin E synthase (Homo sapiens, UniProt O14684); assay: Inhibition of mPGES-1 in human A549 cells assessed as decrease in IL1beta induced PGE2 release preincubated for 30 mins followed by IL-1beta addition after 16 to 20 hrs by HTRF method; type: cell-based
T1 sequence (O14684 whole entry): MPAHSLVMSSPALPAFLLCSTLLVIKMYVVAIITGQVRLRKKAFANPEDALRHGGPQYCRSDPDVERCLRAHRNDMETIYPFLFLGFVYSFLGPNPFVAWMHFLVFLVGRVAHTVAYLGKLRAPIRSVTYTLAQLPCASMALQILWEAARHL

CYP2D6 = CYP2D6 (Homo sapiens, UniProt P10635); assay: (§1) Inhibition of CYP2D6 in human liver microsomes at 10 uM measured after 20 mins in presence of NADPH by LC/MS/MS analysis relative to control; type: ADME; settings: liver microsomes
How it was run: (§2)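 CYP isoforms 1A2, 2D6, 3A4, 2C9 and 2C19 were tested at 1 and 10 µM. Results are % inhibition compared with a no-inhibitor control, run in triplicate.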

Cytochrome P450 2D6 [1] = molecular target: T2, Cytochrome P450 2D6 (Homo sapiens, UniProt P10635); assay: Inhibition of CYP2D6 in human liver microsomes at 1 uM measured after 20 mins in presence of NADPH by LC/MS/MS analysis; type: ADME; how it was run: as §2
[2] = Protein binding in human plasma at 10 uM after 5 to 10 mins by LC-MS/SM analsysis; type: ADME, cell-free; settings: read-out: PPB
How it was run: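 Plasma protein binding was measured by equilibrium dialysis at 10 µM compound.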

[3] = Drug uptake in CSF of Dunkin Hartley guinea pig model of LPS-induced thermal hyperalgesia pain at 100 mg/kg, po qd measured 7 hrs post dose by LC/MS/MS analysis; type: ADME, organism-based, Cavia porcellus, Cerebrospinal fluid; settings: read-out: Drug uptake
How it was run: (§3)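 In the guinea pig LPS thermal hyperalgesia model, plasma and CSF drug levels were measured at the pharmacodynamic time point after oral dosing. Concentrations are means of n = 8 animals per dose group.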

CYP2C19 = CYP2C19 (Homo sapiens, UniProt P33261); assay: Inhibition of CYP2C19 in human liver microsomes at 10 uM measured after 40 mins in presence of NADPH by LC/MS/MS analysis relative to control; type: ADME; how it was run: as §2
[4] = AUC (0 to 24 hrs) in Sprague-Dawley rat at 10 mg/kg, po; type: ADME, organism-based; parameters: dose 10 mg/kg, time < 24 hr, route oral; settings: in vivo
How it was run: (§4)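 Male Sprague-Dawley rats were dosed orally as a 0.5% methylcellulose suspension. Cmax, AUC0-24, Tmax, T1/2 and %F were determined. Values are mean ± SD, n = 3.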

[5] = Apparent volume of distribution in Sprague-Dawley rat at 5 mg/kg, iv administered as single bolus dose; type: ADME, organism-based; settings: in vivo, read-out: Vz
How it was run: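 Male Sprague-Dawley rats were dosed i.v. in a vehicle of 20% NMP + 20% ethanol + 60% PEG 200. T1/2, CL and Vz were derived. Values are mean ± SD, n = 3.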

[6] = Plasma concentration in Dunkin Hartley guinea pig model of LPS-induced thermal hyperalgesia pain at 100 mg/kg, po qd measured 7 hrs post dose by LC/MS/MS analysis; type: ADME, organism-based, Cavia porcellus; how it was run: as §3
CYP1A2 = molecular target: T3, CYP1A2 (Homo sapiens, UniProt P05177); assay: (§5) Inhibition of CYP1A2 in human liver microsomes at 10 uM measured after 20 mins in presence of NADPH by LC/MS/MS analysis relative to control; type: ADME; settings: liver microsomes; how it was run: as §2
T3 sequence (P05177 whole entry): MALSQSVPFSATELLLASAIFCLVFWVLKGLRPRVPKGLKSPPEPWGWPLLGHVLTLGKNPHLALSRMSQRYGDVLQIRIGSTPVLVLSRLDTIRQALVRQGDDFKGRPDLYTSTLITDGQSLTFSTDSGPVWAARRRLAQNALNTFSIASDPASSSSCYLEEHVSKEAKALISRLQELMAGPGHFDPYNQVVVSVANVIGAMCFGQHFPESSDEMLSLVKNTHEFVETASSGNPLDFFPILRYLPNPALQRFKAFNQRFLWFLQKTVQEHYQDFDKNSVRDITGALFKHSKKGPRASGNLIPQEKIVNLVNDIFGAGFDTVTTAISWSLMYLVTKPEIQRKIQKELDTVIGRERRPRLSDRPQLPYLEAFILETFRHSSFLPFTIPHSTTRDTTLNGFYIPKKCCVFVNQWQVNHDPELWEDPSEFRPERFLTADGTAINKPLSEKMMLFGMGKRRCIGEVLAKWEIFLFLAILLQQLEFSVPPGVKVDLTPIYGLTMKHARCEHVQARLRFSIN

[7] = Cmax in Sprague-Dawley rat at 10 mg/kg, po; type: ADME, organism-based; parameters: dose 10 mg/kg, route oral; settings: in vivo; how it was run: as §4
[8] = Tmax in Guinea pig at 100 mg/kg, po; type: ADME, organism-based, Cavia porcellus; settings: in vivo
How it was run: (§6)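 Single oral dose given to guinea pigs as a 0.5% methylcellulose suspension. Values are mean ± SD, n = 3.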

Cytochrome P450 2D6 [9] = molecular target: T2, Cytochrome P450 2D6; assay: as §1; type: ADME; settings: microsomes, 20 min, 10 µM; how it was run: as §2
[10] = Cmax in Guinea pig at 100 mg/kg, po; type: ADME, organism-based, Cavia porcellus; parameters: dose 100 mg/kg, route oral; settings: in vivo; how it was run: as §6
[11] = Plasma concentration in Dunkin Hartley guinea pig model of LPS-induced thermal hyperalgesia pain at 200 mg/kg, po qd measured 7 hrs post dose by LC/MS/MS analysis; type: ADME, organism-based, Cavia porcellus; how it was run: as §3
[12] = Drug uptake in CSF of Dunkin Hartley guinea pig model of LPS-induced thermal hyperalgesia pain at 200 mg/kg, po qd measured 7 hrs post dose by LC/MS/MS analysis; type: ADME, organism-based, Cavia porcellus, Cerebrospinal fluid; settings: read-out: Drug uptake; how it was run: as §3
[13] = molecular target: T4, Prostaglandin E synthase (Homo sapiens) (UniProt O14684); assay: Inhibition of recombinant human mPGES-1 expressed in CHO cells assessed as reduction in PGE2 formation at 10 uM using PGH2 a substrate preincubated for 10 mins followed by substrate addition measured after 1 min relative to control; type: cell-based
T4 sequence (whole entry): T1 sequence (O14684 whole entry)
How it was run: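 mPGES-1 enzyme inhibition. % inhibition values are means of two experiments in duplicate. IC50 values were derived from graphs of at least two experiments in duplicate.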

Cytochrome P450 1A2 = molecular target: T5, Cytochrome P450 1A2 (Homo sapiens, UniProt P05177); assay: as §5; type: ADME; settings: microsomes, 20 min, 10 µM; how it was run: as §2
T5 sequence (P05177 whole entry): T3 sequence (P05177 whole entry)

T2 sequence (P10635 whole entry): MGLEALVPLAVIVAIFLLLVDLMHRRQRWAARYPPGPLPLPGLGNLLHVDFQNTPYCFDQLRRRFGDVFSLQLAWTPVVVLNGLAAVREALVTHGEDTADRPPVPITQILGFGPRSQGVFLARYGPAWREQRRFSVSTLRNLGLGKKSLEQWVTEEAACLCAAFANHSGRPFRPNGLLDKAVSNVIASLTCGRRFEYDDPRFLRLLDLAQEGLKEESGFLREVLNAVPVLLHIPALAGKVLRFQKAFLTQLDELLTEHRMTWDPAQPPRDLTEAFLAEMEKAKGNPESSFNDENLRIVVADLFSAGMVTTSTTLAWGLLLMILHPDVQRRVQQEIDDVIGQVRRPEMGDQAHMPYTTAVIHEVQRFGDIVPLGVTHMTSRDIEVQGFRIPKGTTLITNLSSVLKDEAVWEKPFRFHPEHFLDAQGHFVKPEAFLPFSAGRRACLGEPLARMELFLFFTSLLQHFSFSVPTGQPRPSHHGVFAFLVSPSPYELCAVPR
Chain of CYP2C19 (P33261 whole entry): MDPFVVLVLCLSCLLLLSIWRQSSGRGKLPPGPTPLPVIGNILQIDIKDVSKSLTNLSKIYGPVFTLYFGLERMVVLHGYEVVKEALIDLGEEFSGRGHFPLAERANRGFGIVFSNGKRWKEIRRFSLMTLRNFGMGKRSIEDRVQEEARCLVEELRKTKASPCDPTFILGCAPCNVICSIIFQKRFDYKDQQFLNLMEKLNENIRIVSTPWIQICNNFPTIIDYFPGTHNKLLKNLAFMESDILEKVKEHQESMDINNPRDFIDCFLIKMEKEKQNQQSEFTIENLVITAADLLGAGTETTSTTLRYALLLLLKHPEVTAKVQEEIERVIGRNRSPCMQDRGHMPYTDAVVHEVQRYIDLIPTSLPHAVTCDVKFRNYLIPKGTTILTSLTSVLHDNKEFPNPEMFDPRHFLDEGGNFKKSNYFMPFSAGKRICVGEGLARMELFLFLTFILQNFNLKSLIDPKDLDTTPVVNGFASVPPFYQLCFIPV
Chain of CYP2D6 (P10635 whole entry, canonical isoform): as the sequence (P10635 whole entry) above

Row | Compound | IC50 (Prostaglandin E synthase) [nM] | inhibition at 20 min, 10 µM (CYP2D6) [%] | inhibition (INH) (Cytochrome P450 2D6 [1]) | fraction unbound at 10 µM [2] | concentration at 7 h [3] [µM] | inhibition at 40 min, 10 µM (CYP2C19) [%] | AUC(0-t) at 24 h [4] [ng·h/mL] | Vd [5] [L/kg] | concentration at 7 h [6] [µM] | inhibition at 20 min, 10 µM (CYP1A2) [%] | Cmax [7] [ng/mL] | Tmax [8] [h] | inhibition (INH) (Cytochrome P450 2D6 [9]) | Cmax [10] [ng/mL] | concentration at 7 h [11] [µM] | concentration at 7 h [12] [µM] | inhibition [13] [%] | inhibition (INH) (Cytochrome P450 1A2)
1 | CC1(C)Oc2cc(C#Cc3cc(Cl)ccc3F)ccc2-c2[nH]c(-c3c(F)cccc3Cl)nc21 | 839 | 26.6 | Not Active | < 0.045 | 0.00263 | 17 to 26 | 12400 | 5.3 | 13.8 | 33.9 | 1180 | – | – | – | – | – | – | –
2 | CC1(C)Oc2cc(-c3cccc(OC(F)(F)F)c3)ccc2-c2[nH]c(-c3c(F)cccc3Cl)nc21 | 840 | – | Not Active | < 0.005 | – | 27.2 | 12600 | 3.11 | – | – | 826 | 24 | Not Active | 803 | 7.5 to 7.54 | 0.00922 | 91.8 | Not Active
